Test results published in ChEMBL document CHEMBL1145935, “Novel sst(4)-selective somatostatin (SRIF) agonists. 4. Three-dimensional consensus structure by NMR” (J Med Chem, 2003).
Several values for one entry are separate records, joined by “and”; a condition that tells them apart may be missing. Equal values may be shown once.

What was measured:
[1] = target: Somatostatin receptor type 4 (Homo sapiens, UniProt P31391); assay: Binding affinity towards human Somatostatin receptor type 4 using 125I-[Leu8,DTrp22,Tyr25]SRIF-28 as radioligand
[2] = target: Somatostatin receptor type 3 (Homo sapiens, UniProt P32745); assay: Binding affinity towards human Somatostatin receptor type 3 using 125I-[Leu8,DTrp22,Tyr25]SRIF-28 as radioligand
Method in brief: (§1)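 Competitive radioligand displacement on cloned somatostatin receptors, with non-selective 125I-[Leu8,DTrp22,Tyr25]SRIF-28 as the tracer. IC50 (nM) is taken from the displacement curves. Separate determinations are listed individually, or their number is given in parentheses.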

[3] = target: Somatostatin receptor type 5 (Homo sapiens, UniProt P35346); assay: Binding affinity towards human Somatostatin receptor type 5 using 125I-[Leu8,DTrp22,Tyr25]SRIF-28 as radioligand; method in brief: as §1
[4] = target: Somatostatin receptor type 2 (Homo sapiens, UniProt P30874); assay: Binding affinity towards human Somatostatin receptor type 2 using 125I-[Leu8,DTrp22,Tyr25]SRIF-28 as radioligand; method in brief: as §1
[5] = target: Somatostatin receptor type 1 (Homo sapiens, UniProt P30872); assay: Binding affinity towards human Somatostatin receptor type 1 using 125I-[Leu8,DTrp22,Tyr25]SRIF-28 as radioligand; method in brief: as §1
Somatostatin receptor type 1, sequence (P30872 whole entry): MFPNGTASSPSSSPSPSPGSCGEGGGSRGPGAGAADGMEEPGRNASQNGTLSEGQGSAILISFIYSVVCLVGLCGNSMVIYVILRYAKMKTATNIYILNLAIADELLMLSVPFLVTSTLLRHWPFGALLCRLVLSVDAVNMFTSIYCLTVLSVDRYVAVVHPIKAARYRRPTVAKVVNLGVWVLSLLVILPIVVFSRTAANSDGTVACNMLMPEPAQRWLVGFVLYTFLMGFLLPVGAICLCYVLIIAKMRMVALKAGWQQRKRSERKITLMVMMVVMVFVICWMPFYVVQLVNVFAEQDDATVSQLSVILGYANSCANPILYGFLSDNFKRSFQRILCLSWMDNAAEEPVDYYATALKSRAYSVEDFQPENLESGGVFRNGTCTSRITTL

Somatostatin receptor type 4, sequence (P31391 whole entry): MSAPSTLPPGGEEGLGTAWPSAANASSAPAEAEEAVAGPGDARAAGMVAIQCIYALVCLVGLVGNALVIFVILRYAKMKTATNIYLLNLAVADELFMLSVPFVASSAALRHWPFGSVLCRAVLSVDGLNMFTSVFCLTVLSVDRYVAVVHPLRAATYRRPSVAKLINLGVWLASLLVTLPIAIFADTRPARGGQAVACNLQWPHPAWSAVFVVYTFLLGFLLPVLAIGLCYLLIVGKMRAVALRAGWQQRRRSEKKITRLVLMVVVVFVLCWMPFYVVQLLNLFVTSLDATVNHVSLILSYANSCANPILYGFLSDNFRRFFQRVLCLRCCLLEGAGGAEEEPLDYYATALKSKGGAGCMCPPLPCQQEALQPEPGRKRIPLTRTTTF
Somatostatin receptor type 3, sequence (P32745 whole entry): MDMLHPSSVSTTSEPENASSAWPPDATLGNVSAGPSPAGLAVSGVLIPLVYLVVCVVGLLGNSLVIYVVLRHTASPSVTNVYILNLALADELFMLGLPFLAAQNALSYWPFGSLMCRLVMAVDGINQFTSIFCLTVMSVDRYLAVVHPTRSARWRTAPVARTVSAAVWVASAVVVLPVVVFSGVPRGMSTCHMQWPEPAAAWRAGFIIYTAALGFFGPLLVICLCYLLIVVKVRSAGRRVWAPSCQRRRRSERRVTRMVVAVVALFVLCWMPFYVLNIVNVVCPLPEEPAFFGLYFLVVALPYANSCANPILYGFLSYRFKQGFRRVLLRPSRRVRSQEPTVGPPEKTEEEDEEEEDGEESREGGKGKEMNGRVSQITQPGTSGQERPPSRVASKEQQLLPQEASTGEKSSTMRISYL
Somatostatin receptor type 2, sequence (P30874 whole entry): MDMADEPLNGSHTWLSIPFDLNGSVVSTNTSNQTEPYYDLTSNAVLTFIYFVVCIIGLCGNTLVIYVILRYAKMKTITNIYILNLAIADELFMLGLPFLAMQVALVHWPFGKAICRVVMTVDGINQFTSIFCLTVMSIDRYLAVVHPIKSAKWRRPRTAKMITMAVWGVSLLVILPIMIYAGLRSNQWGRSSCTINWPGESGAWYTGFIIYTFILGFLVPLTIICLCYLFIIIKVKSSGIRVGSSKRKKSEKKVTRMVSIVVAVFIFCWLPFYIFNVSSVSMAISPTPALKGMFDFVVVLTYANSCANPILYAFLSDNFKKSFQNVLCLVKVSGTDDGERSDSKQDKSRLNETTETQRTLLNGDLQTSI
Somatostatin receptor type 5, sequence (P35346 whole entry): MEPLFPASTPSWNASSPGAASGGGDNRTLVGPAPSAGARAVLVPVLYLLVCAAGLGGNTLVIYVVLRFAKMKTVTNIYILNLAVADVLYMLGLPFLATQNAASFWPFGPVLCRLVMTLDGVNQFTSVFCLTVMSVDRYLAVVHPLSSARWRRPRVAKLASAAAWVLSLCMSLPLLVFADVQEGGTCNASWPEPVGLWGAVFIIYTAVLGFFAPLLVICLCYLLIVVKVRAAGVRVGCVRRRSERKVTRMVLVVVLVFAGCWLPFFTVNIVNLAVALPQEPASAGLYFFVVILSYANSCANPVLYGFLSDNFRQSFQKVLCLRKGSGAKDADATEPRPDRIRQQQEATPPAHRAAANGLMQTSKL

IC50 [1] [nM] | IC50 [2] [nM] | IC50 [3] [nM] | IC50 [4] | IC50 [5] [nM] | SMILES
– | > 10000 | > 1000 | > 1000 nM and 962 nM | > 10000 | C[C@@H]1NC(=O)[C@H](Cc2ccccc2)NC(=O)[C@@H](N)CSSC[C@@H](C(=O)O)NC(=O)[C@H](C)NC(=O)[C@H]([C@@H](C)O)NC(=O)[C@H](CCCCN)NC(=O)[C@@H](Cc2c[nH]c3ccccc23)NC1=O
153 | > 1000 | > 1000 | > 1000 nM | > 10000 | C[C@@H](O)[C@@H]1NC(=O)[C@H](CCCCN)NC(=O)[C@@H](Cc2c[nH]c3ccccc23)NC(=O)N(C)[C@H](C(=O)c2ccccc2)NC(=O)[C@H](Cc2ccccc2)NC(=O)[C@@H](N)CSSC[C@@H](C(=O)O)NC(=O)[C@H](Cc2ccccc2)NC1=O (stereo in doubt)
5.2 | 447 | 768 | 460 nM | > 1000 | C[C@@H](O)[C@@H]1NC(=O)[C@H](CCCCN)NC(=O)[C@@H](Cc2c[nH]c3ccccc23)NC(=O)N(C)[C@@H](C(=O)c2ccccc2)NC(=O)[C@H](Cc2ccccc2)NC(=O)[C@@H](N)CSSC[C@@H](C(=O)O)NC(=O)[C@H](Cc2ccccc2)NC1=O (stereo in doubt)

Further lines, the molecule ahead of its results:

SMILES | IC50 [1] [nM] | IC50 [2] [nM] | IC50 [3] [nM] | IC50 [4] | IC50 [5] [nM]
C[C@@H](O)[C@@H]1NC(=O)[C@H](CCCCN)NC(=O)[C@H]([C@@H](C)c2ccc3ccccc3c2)NC(=O)[C@H](Cc2ccc(O)cc2)NC(=O)[C@H](Cc2ccccc2)NC(=O)[C@@H](N)CSSC[C@@H](C(=O)O)NC(=O)[C@H](Cc2ccccc2)NC1=O | 2.8 | 825 | 360 | 194 nM | –
C[C@@H](O)[C@@H]1NC(=O)[C@H](CCCCN)NC(=O)[C@H]([C@@H](C)c2ccc3ccccc3c2)NC(=O)[C@H](Cc2ccc(O)cc2)NC(=O)[C@H](Cc2ccccc2)NC(=O)[C@H](N)CSSC[C@@H](C(=O)O)NC(=O)[C@H](Cc2ccccc2)NC1=O | 3.5 | 664 | 668 | 339 nM | > 10000
C[C@H](c1ccc2ccccc2c1)[C@@H]1NC(=O)[C@H](Cc2ccc(O)cc2)NC(=O)[C@H](Cc2ccccc2)NC(=O)[C@H](N)CSSC[C@@H](C(=O)O)NC(=O)[C@H](Cc2ccccc2)NC(=O)[C@H]([C@@H](C)O)NC(=O)[C@H](CCCCN)NC1=O | 2.3 | 18 | 18 | 30 nM | 410
C[C@@H]1NC(=O)[C@H](Cc2ccccc2)NC(=O)[C@@H](N)CSSC[C@@H](C(=O)O)NC(=O)[C@H](C)NC(=O)[C@H]([C@@H](C)O)NC(=O)[C@H](CCCCN)NC(=O)[C@H](Cc2c[nH]c3ccccc23)NC1=O | – | > 10000 | > 1000 | > 10000 nM | > 10000
C[C@@H](O)[C@@H]1NC(=O)[C@H](CCCCN)NC(=O)[C@H](Cc2c[nH]c3ccccc23)NC(=O)N(C)[C@@H](C(=O)c2ccccc2)NC(=O)[C@@H](Cc2ccccc2)NC(=O)[C@@H](N)CSSC[C@@H](C(=O)O)NC(=O)[C@H](Cc2ccccc2)NC1=O (stereo in doubt) | 5.4 | 403 | > 1000 | > 1000 nM | > 10000
C[C@@H](O)[C@@H]1NC(=O)[C@H](CCCCN)NC(=O)[C@H](Cc2c[nH]c3ccccc23)NC(=O)N(C)[C@H](C(=O)c2ccccc2)NC(=O)[C@H](Cc2ccccc2)NC(=O)[C@@H](N)CSSC[C@@H](C(=O)O)NC(=O)[C@H](Cc2ccccc2)NC1=O (stereo in doubt) | 133 | 725 | > 1000 | > 1000 nM | > 10000
